Measurements reported in ChEMBL document CHEMBL1955778, “Design and synthesis of novel 7-aminoquinazoline derivatives: antitumor and anticonvulsant activities” (Bioorg Med Chem Lett, 2012).

Assays:
UACC-62 = test: Growth inhibition of human UACC62 cells at 10 uM relative to control; format: functional; settings: read-out: GI
In short: (§1)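 Single-dose screen across the 60-cell-line human tumor panel at 10 μM. Growth inhibition is reported as a percentage, taken as 100 minus the % growth relative to untreated control.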

SR = test: Growth inhibition of human SR cells at 10 uM relative to control; format: functional; settings: read-out: GI; in short: as §1
MDA-MB-435 = test: Growth inhibition of human MDA-MB-435 cells at 10 uM relative to control; format: functional; settings: read-out: GI
In short: (§2)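 Each cell line in a 60-line human tumour panel exposed to one 10 μM concentration. Growth inhibition percentage computed as 100 minus the percentage activity relative to control.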

SF-295 = test: Growth inhibition of human SF295 cells at 10 uM relative to control; format: functional; settings: read-out: GI; in short: as §2
T47D = test: Growth inhibition of human T47D cells at 10 uM relative to control; format: functional; settings: read-out: GI; in short: as §1
U-251 = test: Growth inhibition of human U251 cells at 10 uM relative to control; format: functional; settings: read-out: GI; in short: as §1
CCRF-CEM = test: Growth inhibition of human CCRF-CEM cells at 10 uM relative to control; format: functional; settings: read-out: GI; in short: as §2
BT-549 = test: Growth inhibition of human BT549 cells at 10 uM relative to control; format: functional; settings: read-out: GI; in short: as §2
K562 = test: Growth inhibition of human K562 cells at 10 uM relative to control; format: functional; settings: read-out: GI; in short: as §2
HT-29 = test: Growth inhibition of human HT-29 cells at 10 uM relative to control; format: functional; settings: read-out: GI; in short: as §2
A498 = test: Growth inhibition of human A498 cells at 10 uM relative to control; format: functional; settings: read-out: GI; in short: as §2
LOX IMVI = test: Growth inhibition of human LOXIMVI cells at 10 uM relative to control; format: functional; settings: read-out: GI; in short: as §2
HL-60(TB) = test: Growth inhibition of human HL-60(TB) cells at 10 uM relative to control; format: functional; settings: read-out: GI
In short: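 Single-dose screen at 10 μM across the 60-cell-line tumour panel. Percent growth inhibition = 100 minus percent growth activity relative to untreated control.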

MOLT-4 = test: Growth inhibition of human MOLT4 cells at 10 uM relative to control; format: functional; settings: read-out: GI; in short: as §2
EKVX = test: Growth inhibition of human EKVX cells at 10 uM relative to control; format: functional; settings: read-out: GI; in short: as §2
RPMI-8226 = test: Growth inhibition of human RPMI8226 cells at 10 uM relative to control; format: functional; settings: read-out: GI; in short: as §2
[1] = Neurotoxicity in ip dosed mouse assessed as impaired motor coordination administered 30 mins prior to test by chimney test; format: toxicity, organism-based; settings: in vivo
In short: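 Mice, Chimney test. TD50 is the dose that produces minimal neurological toxicity (impaired motor coordination) in 50% of animals, estimated from testing at several doses.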

SK-MEL-28 = test: Growth inhibition of human SK-MEL-28 cells at 10 uM relative to control; format: functional; settings: read-out: GI; in short: as §2
[2] = Toxicity in ip dose mouse assessed as mortality; format: organism-based; settings: in vivo
In short: (§3)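 In mice, LD50 is the dose causing 50% mortality. ED50 is the dose protecting 50% of mice against pentylenetetrazole-induced seizures. Therapeutic index = LD50/ED50.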

UACC-257 = test: Growth inhibition of human UACC257 cells at 10 uM relative to control; format: functional; settings: read-out: GI; in short: as §1
[3] = Therapeutic index, ratio of LD50 for mouse to ED50 for pentylenetetrazol-induced seizure in mouse; format: organism-based; settings: in vivo, read-out: Ratio LD50/ED50; in short: as §3
SNB-75 = test: Growth inhibition of human SNB75 cells at 10 uM relative to control; format: functional; settings: read-out: GI; in short: as §1
PC-3 = test: Growth inhibition of human PC3 cells at 10 uM relative to control; format: functional; settings: read-out: GI; in short: as §2
A549 = test: Growth inhibition of human A549 cells at 10 uM relative to control; format: functional; settings: read-out: GI; in short: as §2
Mus musculus [4] = test: Anticonvulsant activity in mouse assessed as protection against strychnine-induced seizure at 1 mmol/kg, ip administered 30 min prior to strychnine-challenge measured after 60 mins relative to control; format: functional
Mus musculus [5] = test: Anticonvulsant activity in ip dosed mouse assessed as protection against pentylenetetrazol-induced seizure administered 30 min prior to pentylenetetrazol-challenge measured after 60 mins; format: functional
In short: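 Mice received several doses for quantification. ED50 taken as the dose protecting 50% of mice against pentylenetetrazol-induced seizures.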

Mus musculus [6] = test: Anticonvulsant activity in mouse assessed as protection against maximal electroshock-induced seizure at 1 mmol/kg, ip administered 30 min prior to maximal electroshock-challenge measured after 60 mins relative to control; format: functional
MDA-MB-468 = test: Growth inhibition of human MDA-MB-468 cells at 10 uM relative to control; format: functional; settings: read-out: GI; in short: as §2
Mus musculus [7] = test: Anticonvulsant activity in mouse assessed as protection against pentylenetetrazol-induced seizure at 1 mmol/kg, ip administered 30 min prior to pentylenetetrazol-challenge measured after 60 mins relative to control; format: functional
SK-OV-3 = test: Growth inhibition of human SKOV3 cells at 10 uM relative to control; format: functional; settings: read-out: GI; in short: as §2
UO-31 = test: Growth inhibition of human UO31 cells at 10 uM relative to control; format: functional; settings: read-out: GI; in short: as §1
KM12 = test: Growth inhibition of human KM12 cells at 10 uM relative to control; format: functional; settings: read-out: GI; in short: as §2
Mus musculus [8] = species on record: Mus musculus; test: Protective index, ratio of TD50 for mouse to ED50 for pentylenetetrazol-induced seizure in mouse; format: functional
In short: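 Mice. Index is TD50/ED50. TD50 is the dose causing minimal neurological toxicity in 50% of mice in the Chimney test. ED50 is the dose protecting 50% of mice against pentylenetetrazole-induced seizures. Both are estimated from testing at several doses.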

Mus musculus [9] = test: Anticonvulsant activity in mouse assessed as protection against picrotoxin-induced seizure at 1 mmol/kg, ip administered 30 min prior to picrotoxin-challenge measured after 60 mins relative to control; format: functional
MDA-MB-231 = test: Growth inhibition of human MDA-MB-231 cells at 10 uM relative to control; format: functional; settings: read-out: GI; in short: as §2
NCI-H522 = test: Growth inhibition of human NCI-H522 cells at 10 uM relative to control; format: functional; settings: read-out: GI; in short: as §2
ACHN = test: Growth inhibition of human ACHN cells at 10 uM relative to control; format: functional; settings: read-out: GI; in short: as §2
MCF7 = test: Growth inhibition of human MCF7 cells at 10 uM relative to control; format: functional; settings: read-out: GI; in short: as §2
HCT-15 = test: Growth inhibition of human HCT15 cells at 10 uM relative to control; format: functional; settings: read-out: GI; in short: as §2
Malme-3M = test: Growth inhibition of human MALME-3M cells at 10 uM relative to control; format: functional; settings: read-out: GI; in short: as §2
OVCAR-5 = test: Growth inhibition of human OVCAR5 cells at 10 uM relative to control; format: functional; settings: read-out: GI; in short: as §2
SW-620 = test: Growth inhibition of human SW620 cells at 10 uM relative to control; format: functional; settings: read-out: GI; in short: as §1
CAKI-1 = test: Growth inhibition of human CAKI-1 cells at 10 uM relative to control; format: functional; settings: read-out: GI; in short: as §2
SF-539 = test: Growth inhibition of human SF539 cells at 10 uM relative to control; format: functional; settings: read-out: GI; in short: as §2
OVCAR-3 = test: Growth inhibition of human OVCAR3 cells at 10 uM relative to control; format: functional; settings: read-out: GI; in short: as §2
SNB-19 = test: Growth inhibition of human SNB19 cells at 10 uM relative to control; format: functional; settings: read-out: GI; in short: as §1
SK-MEL-5 = test: Growth inhibition of human SK-MEL-5 cells at 10 uM relative to control; format: functional; settings: read-out: GI; in short: as §2

Cc1ccccc1-n1c(C)nc2cc(NC(=O)c3cccs3)ccc2c1=O
inhibition of growth at 10 µM (UACC-62): 8%
inhibition of growth at 10 µM (SR): 21%
inhibition of growth at 10 µM (MDA-MB-435): 6%
inhibition of growth at 10 µM (SF-295): 6%
inhibition of growth at 10 µM (T47D): 7.8%
inhibition of growth at 10 µM (U-251): 12%
inhibition of growth at 10 µM (CCRF-CEM): 12.2%
inhibition of growth at 10 µM (BT-549): 8%
inhibition of growth at 10 µM (K562): 12.8%
inhibition of growth at 10 µM (HT-29): 11%
inhibition of growth at 10 µM (A498): 9%
inhibition of growth at 10 µM (LOX IMVI): 4.2%
inhibition of growth at 10 µM (HL-60(TB)): 19.2%
inhibition of growth at 10 µM (MOLT-4): 25.6%
inhibition of growth at 10 µM (EKVX): 11%
inhibition of growth at 10 µM (RPMI-8226): 8%

Cc1ccccc1-n1c(C)nc2cc(N3C(=O)CSC3c3ccc(F)cc3)ccc2c1=O (stereo not drawn)
inhibition of growth at 10 µM (UACC-62): 14%
TD50 at 0.5 h [1]: 560 µmol/kg
inhibition of growth at 10 µM (SK-MEL-28): 11%
LD50 [2]: 1020 µmol/kg
inhibition of growth at 10 µM (UACC-257): 9%
selectivity ratio [3]: 2.55
inhibition of growth at 10 µM (SR): 4%
inhibition of growth at 10 µM (SNB-75): 8.5%
inhibition of growth at 10 µM (PC-3): 12.2%
inhibition of growth at 10 µM (MDA-MB-435): 9.7%
inhibition of growth at 10 µM (A549): 2%
Activity (Mus musculus [4]): 0%
ED50 (Mus musculus [5]): 400 µmol/kg
Activity (Mus musculus [6]): 100%
inhibition of growth at 10 µM (SF-295): 7%
inhibition of growth at 10 µM (MDA-MB-468): 2.5%
Activity (Mus musculus [7]): 100%
inhibition of growth at 10 µM (U-251): 11%
inhibition of growth at 10 µM (CCRF-CEM): 13.2%
inhibition of growth at 10 µM (SK-OV-3): 3%
inhibition of growth at 10 µM (UO-31): 11.7%
inhibition of growth at 10 µM (K562): 10%
inhibition of growth at 10 µM (HT-29): 3%
inhibition of growth at 10 µM (KM12): 4%
Ratio TD50/ED50 (Mus musculus [8]): 1.4
inhibition of growth at 10 µM (LOX IMVI): 5%
inhibition of growth at 10 µM (HL-60(TB)): 7%
Activity (Mus musculus [9]): 75%
inhibition of growth at 10 µM (MOLT-4): 28.9%
inhibition of growth at 10 µM (MDA-MB-231): 8%
inhibition of growth at 10 µM (NCI-H522): 18%
inhibition of growth at 10 µM (ACHN): 3%
inhibition of growth at 10 µM (RPMI-8226): 10%
inhibition of growth at 10 µM (MCF7): 9%
inhibition of growth at 10 µM (HCT-15): 5%

CCOC(=O)Nc1ccc2c(=O)n(-c3ccccc3C)c(C)nc2c1
inhibition of growth at 10 µM (UACC-62): 15.8%
TD50 at 0.5 h [1]: 1780 µmol/kg
inhibition of growth at 10 µM (Malme-3M): 5.4%
inhibition of growth at 10 µM (OVCAR-5): 3.2%
inhibition of growth at 10 µM (SK-MEL-28): 1.72%
LD50 [2]: 1930 µmol/kg
inhibition of growth at 10 µM (UACC-257): 7%
selectivity ratio [3]: 2.6
inhibition of growth at 10 µM (SR): 24.1%
inhibition of growth at 10 µM (SNB-75): 21.3%
inhibition of growth at 10 µM (PC-3): 11.2%
inhibition of growth at 10 µM (MDA-MB-435): 41.6%
inhibition of growth at 10 µM (SW-620): 2%
inhibition of growth at 10 µM (CAKI-1): 5.3%
inhibition of growth at 10 µM (A549): 3%
Activity (Mus musculus [4]): 0%
ED50 (Mus musculus [5]): 740 µmol/kg
Activity (Mus musculus [6]): 100%
Activity (Mus musculus [7]): 100%
inhibition of growth at 10 µM (U-251): 4.5%
inhibition of growth at 10 µM (CCRF-CEM): 2.2%
inhibition of growth at 10 µM (BT-549): 3.5%
inhibition of growth at 10 µM (UO-31): 24.1%
inhibition of growth at 10 µM (K562): 6.2%
inhibition of growth at 10 µM (HT-29): 7.8%
inhibition of growth at 10 µM (A498): 4%
inhibition of growth at 10 µM (KM12): 12%
inhibition of growth at 10 µM (SF-539): 17.2%
Ratio TD50/ED50 (Mus musculus [8]): 2.4
inhibition of growth at 10 µM (OVCAR-3): 3.8%
inhibition of growth at 10 µM (SNB-19): 5.7%
inhibition of growth at 10 µM (SK-MEL-5): 2.4%
inhibition of growth at 10 µM (EKVX): 11.6%
inhibition of growth at 10 µM (ACHN): 4%
inhibition of growth at 10 µM (RPMI-8226): 6.5%
inhibition of growth at 10 µM (MCF7): 5%
inhibition of growth at 10 µM (HCT-15): 6.4%
